These results are taken from ChEMBL document CHEMBL1137646, “Intracellular metabolism and persistence of the anti-human immunodeficiency virus activity of 2',3'-didehydro-3'-deoxy-4'-ethynylthymidine, a novel thymidine analog” (Antimicrob Agents Chemother, 2007).

For data set [1], the system named is Human immunodeficiency virus 1. Briefly: Antiviral activity against 0.1 MOI HIV1 3B in 24 hrs pretreated human TZM-b1 cells infected 48 hrs post drug removal assessed as inhibition of viral replication at 0.04 to 0.18 uM measured 24 hrs postinfection by luciferase assay. The class given is functional, organism-based. Summed up:
(§1)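 TZM-bl cells (kept in DMEM) were plated at 0.5 x 10^4 per well in phenol red-free RPMI 1640 and left to adhere 15-18 h at 37°C. They were then exposed to drug for 24 h with quintuple wells per concentration. Medium was changed to remove drug, and cells were infected with HIV-1 IIIB at MOI 0.1 at 0, 24 or 48 h after removal. Luciferase was read 24 h post-infection after subtracting the uninfected background. Inhibition is expressed relative to drug-free control wells.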

The nature of data set [2]: Half life in plasma of HIV1-infected patient. The class given is ADME, cell-free. As to conditions: human.
For data set [3], the system named is Human immunodeficiency virus 1. Put plainly: Antiviral activity against 0.1 MOI HIV1 3B infected in human TZM-b1 cells assessed as inhibition of viral replication after 24 hrs by luciferase assay. Type of data set: functional, organism-based. Summed up:
(§2)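 TZM-bl cells in phenol red-free RPMI 1640 were infected with HIV-1 IIIB (MOI 0.1) at the time of adding drug at various concentrations, and drug and virus stayed together for 24 h. Lysate luciferase was measured with uninfected background subtracted, in quintuple wells. Inhibition was the mean signal relative to drug-free infected cells.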

The nature of data set [4]: Half life in plasma of HIV1-infected patient administered as single dose. The class given is ADME, cell-free. The settings on record: human.
Data set [5] has as its system Human immunodeficiency virus 1. Put plainly: Antiviral activity against 0.1 MOI HIV1 3B in 24 hrs pretreated human TZM-b1 cells infected 0 hr post drug removal assessed as inhibition of viral replication at 0.18 uM measured 24 hrs postinfection by luciferase assay. As to conditions: Human immunodeficiency virus 1, 3B. Type of data set: functional. Summed up:
as §1

In data set [6] the test system is Human immunodeficiency virus 1. Put plainly: Antiviral activity against 0.1 MOI HIV1 3B infected in human TZM-b1 cells assessed as inhibition of viral replication at 0.11 uM after 24 hrs by luciferase assay. Type of data set: functional. As to conditions: Human immunodeficiency virus 1, 3B, TZM-b1, 24 h. Summed up:
(§3)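 TZM-bl cells were plated at 0.5 x 10^4 per well in phenol red-free RPMI 1640 and allowed to adhere 15-18 h at 37°C. After a medium change, drug was added with quintuple wells per concentration, and cells were infected at the same time with HIV-1 IIIB at MOI 0.1. After 24 h, cells were lysed and luciferase was read minus the uninfected background. Values are percentage of mean luminescence in drug-free wells.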

In data set [7] the test system is Human immunodeficiency virus 1. Put plainly: Antiviral activity against 0.1 MOI HIV1 3B in 24 hrs pretreated human TZM-b1 cells infected 24 hrs post drug removal assessed as inhibition of viral replication at 0.04 to 0.18 uM measured 24 hrs postinfection by luciferase assay. Type of data set: functional, organism-based. In a few lines:
as §1

Data set [8] concerns Human immunodeficiency virus 1. Put plainly: Antiviral activity against 0.1 MOI HIV1 3B infected in human TZM-b1 cells assessed as inhibition of viral replication at 0.18 uM after 24 hrs by luciferase assay. Type of data set: functional. The settings on record: Human immunodeficiency virus 1, 3B, TZM-b1, 24 h. In a few lines: as §3
Data set [9] deals with Human immunodeficiency virus 1. Briefly: Antiviral activity against 0.1 MOI HIV1 3B infected in human TZM-b1 cells assessed as inhibition of viral replication at 0.14 uM after 24 hrs by luciferase assay. The class given is functional. As to conditions: Human immunodeficiency virus 1, 3B, TZM-b1, 24 h. Summed up:
as §3

Data set [10] deals with CCRF-CEM. Put plainly: Drug metabolism in human CEM cells assessed as radioactive stavudine monophosphate accumulation at 2 uM after 12 hrs assessed per 10^6 cells. Type of data set: ADME, cell-based. In a few lines:
(§4)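 CEM cells (2 x 10^7/ml) in RPMI 1640 with 10% dialyzed FBS were incubated at 37°C with 2 µM [3H]analog (75 mCi/mmol) and harvested at 2, 4, 8, 12, 16 and 24 h. Cells were washed in ice-cold PBS with 20 µM dipyridamole and extracted with 15% TCA. Neutralized extracts were separated on a Partisil SAX column with an H2O to 300 mM potassium phosphate gradient and radiometric detection, reported as pmol/10^6 cells, mean ± SD of three experiments.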

For data set [11], the system named is Human immunodeficiency virus 1. Put plainly: Antiviral activity against 0.1 MOI HIV1 3B infected in human TZM-b1 cells assessed as inhibition of viral replication at 6 uM after 24 hrs by luciferase assay. The class given is functional. As to conditions: Human immunodeficiency virus 1, 3B, TZM-b1, 24 h. Summed up:
as §2

In data set [12] the test system is CCRF-CEM. Briefly: Drug metabolism in human CEM cells assessed as radioactive 2', 3'-didehydro-3'-deoxy-4'-ethynylthymidine triphosphate accumulation at 2 uM assessed per 10^6 cells. The class given is ADME, cell-based. As to conditions: TDE = time-dependent effect. In a few lines:
as §4

Data set [13] has as its system CCRF-CEM. Put plainly: Drug metabolism in human CEM cells assessed as radioactive stavudine monophosphate accumulation at 2 uM assessed per 10^6 cells. Type of data set: ADME, cell-based. As to conditions: TDE = time-dependent effect. In a few lines:
as §4

Data set [14] has as its system CCRF-CEM. Put plainly: Drug metabolism in human CEM cells assessed as radioactive 2', 3'-didehydro-3'-deoxy-4'-ethynylthymidine diphosphate accumulation at 2 uM assessed per 10^6 cells. The settings on record: TDE = time-dependent effect. Type of data set: ADME, cell-based. In a few lines:
as §4

Data set [15] deals with CCRF-CEM. Put plainly: Drug metabolism in human CEM cells assessed as radioactive stavudine triphosphate accumulation at 2 uM after 12 hrs assessed per 10^6 cells. Type of data set: ADME, cell-based. Summed up: as §4
The subject of data set [16] is CCRF-CEM. Briefly: Stability in human CEM cells assessed as intracellular radioactive triphosphate metabolite accumulation at 2 uM incubated for 24 hrs measured after 24 hrs of compound removal assessed per 10^6 cells. Type of data set: ADME, cell-based. In a few lines:
(§5)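 CEM cells were loaded with 2 µM [3H]analog (75 mCi/mmol) for 24 h, washed, and resuspended in drug-free medium. Intracellular metabolites were then measured by SAX-HPLC with radiometric detection at 0, 2, 4, 8, 12 and 24 h after removal. Values are pmol/10^6 cells, mean ± SD of three experiments.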

The subject of data set [17] is Human immunodeficiency virus 1. Put plainly: Antiviral activity against 0.1 MOI HIV1 3B in 24 hrs pretreated human TZM-b1 cells infected 24 hrs post drug removal assessed as inhibition of viral replication at 1 to 6 uM measured 24 hrs postinfection by luciferase assay. Type of data set: functional, organism-based. Summed up: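 TZM-bl cells were plated in phenol red-free RPMI 1640, allowed to adhere 15–18 h at 37°C, then exposed to a range of drug concentrations for 24 h. Medium was changed to remove extracellular drug, and cells were infected with HIV-1 IIIB (MOI 0.1) at 0, 24 or 48 h after removal. Luciferase was read 24 h post-infection with uninfected-cell background subtracted, in quintuple wells, and expressed relative to no-drug wells.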

Data set [18] has as its system CCRF-CEM. Put plainly: Drug metabolism in human CEM cells assessed as radioactive stavudine diphosphate accumulation at 2 uM assessed per 10^6 cells. The class given is ADME, cell-based. As to conditions: TDE = time-dependent effect. Summed up:
as §4

Data set [19] deals with CCRF-CEM. Put plainly: Drug metabolism in human CEM cells assessed as radioactive zidovudine diphosphate accumulation at 2 uM assessed per 10^6 cells. The class given is ADME, cell-based. As to conditions: TDE = time-dependent effect. Summed up:
as §4

Data set [20] relates to CCRF-CEM. Put plainly: Drug metabolism in human CEM cells assessed as radioactive stavudine triphosphate accumulation at 2 uM assessed per 10^6 cells. Type of data set: ADME, cell-based. The settings on record: TDE = time-dependent effect. In a few lines: as §4
Data set [21] has as its system CCRF-CEM. Briefly: Drug metabolism in human CEM cells assessed as radioactive 2', 3'-didehydro-3'-deoxy-4'-ethynylthymidine monophosphate accumulation at 2 uM assessed per 10^6 cells. Type of data set: ADME, cell-based. The settings on record: TDE = time-dependent effect. In a few lines: as §4
Data set [22] concerns Human immunodeficiency virus 1. Put plainly: Antiviral activity against 0.1 MOI HIV1 3B in 24 hrs pretreated human TZM-b1 cells infected 24 hrs post drug removal assessed as inhibition of viral replication at 1 to 6 uM measured 24 hrs postinfection by luciferase assay.
In data set [23] the test system is CCRF-CEM. Briefly: Stability in human CEM cells assessed as intracellular radioactive phosphorylated metabolite accumulation at 2 uM incubated for 24 hrs measured after 8 hrs of compound removal assessed per 10^6 cells. Type of data set: ADME, cell-based. Summed up:
as §5

The subject of data set [24] is Human immunodeficiency virus 1. Briefly: Antiviral activity against 0.1 MOI HIV1 3B infected in human TZM-b1 cells assessed as inhibition of viral replication at 2 uM after 24 hrs by luciferase assay. The class given is functional. As to conditions: Human immunodeficiency virus 1, 3B, TZM-b1, 24 h. In a few lines:
as §2

Data set [25] relates to CCRF-CEM. Briefly: Drug metabolism in human CEM cells assessed as radioactive stavudine diphosphate accumulation at 2 uM after 12 hrs assessed per 10^6 cells. Type of data set: ADME, cell-based. In a few lines: as §4
Data set [26] relates to CCRF-CEM. Briefly: Drug metabolism in human CEM cells assessed as radioactive zidovudine monophosphate accumulation at 2 uM assessed per 10^6 cells. Type of data set: ADME, cell-based. As to conditions: TDE = time-dependent effect. Summed up:
as §4

Data set [27] concerns CCRF-CEM. Briefly: Drug metabolism in human CEM cells assessed as radioactive zidovudine triphosphate accumulation at 2 uM assessed per 10^6 cells. The class given is ADME, cell-based. The settings on record: TDE = time-dependent effect. Summed up: as §4

Active and inactive are the calls of the source. The calls are words filed in the database; no cut-off is given here.

Turning to `Cc1ccnc2c1NC(=O)c1cccnc1N2C1CC1` [NEVIRAPINE], the inhibition result in data set [1] and in data set [7] was “inactive” each time. Besides, the half-life in data set [2] and in data set [4] was 30 h each time. Besides, in data set [3], the inhibition result is “Dose-dependent effect”. Further, the results for the inhibition at 0.18 µM in data set [5] and in data set [8] were less than 50% and 50%, respectively. The inhibition at 0.11 µM in data set [6] was 50%. The inhibition at 0.14 µM in data set [9] is 50%.
For `Cc1cn([C@H]2C=C[C@@H](CO)O2)c(=O)[nH]c1=O` [STAVUDINE], the Activity was 1.2 pmol in data set [10]; “tde” in data set [12]; “tde” in data set [13]; “tde” in [14]; 1.2 pmol in data set [15]; “tde” in data set [18]. Besides, the Activity entry is “tde” in data set [19]; “tde” in data set [20]; “tde” in data set [21]; 1.2 pmol in data set [25]; “tde” in data set [26]; “tde” in data set [27]. Moreover, the inhibition at 6 µM in data set [11] turned out to be 50%. Also, the Stability entry in data set [16] is given as “Unstable”; in data set [23], 0.2 pmol. Moreover, in data set [3], the inhibition entry is “Dose-dependent effect”. Further, the inhibition entry in data set [17] and in [22] was “inactive” each time. Besides, the inhibition at 2 µM in [24] came to 50%.
